{"source": "ChEMBL document CHEMBL1132488", "about": "“On the bioactive conformation of NAN-190 (1) and MP3022 (2), 5-HT(1A) receptor antagonists” (J Med Chem, 1999)", "key": {"Rattus norvegicus [1]": {"organism": "Rattus norvegicus", "assay": "Induction of behavioral syndrome(FT: forepaw treading) by the compound in reserpine pretreated rats at a dose of 8.", "format": "functional", "method_in_brief": "(§1)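 Male Wistar rats (260–300 g) were given reserpine 1 mg/kg sc in saline 18 h before testing. Test compound was then given alone ip as a 1% Tween 80 suspension (2 mL/kg). FBP and FT were each scored 0–3 and summed (maximum 15). n=6 per group; mean ± SEM; Newman–Keuls test.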"}, "Rattus norvegicus [2]": {"organism": "Rattus norvegicus", "assay": "Effect on 8-OH-DAPT- induced behavioral syndrome(FT: forepaw treading) by the compound in reserpine pretreated rats at a dose of 2.", "format": "functional"}, "Rattus norvegicus [3]": {"organism": "Rattus norvegicus", "assay": "Effect on 8-OH-DAPT- induced behavioral syndrome(FT: forepaw treading) by the compound in reserpine pretreated rats at a dose of.1", "format": "functional"}, "Rattus norvegicus [4]": {"test_system": "Rattus norvegicus", "assay": "Induction of LLR(lower lip retraction) by the compound in rats at a dose of 2 mg/kg", "format": "functional", "method_in_brief": "(§2)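 Male Wistar rats, groups of 6, given compound alone ip as 1% Tween 80 suspension. Lower incisor visibility scored 0/0.5/1 at 15, 30 and 45 min after dosing, summed (max 3 per rat). Mean ± SEM versus vehicle, Newman–Keuls test; ED50 with range.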"}, "Rattus norvegicus [5]": {"organism": "Rattus norvegicus", "assay": "Induction of behavioral syndrome(FT: forepaw treading) by the compound in reserpine pretreated rats at a dose of.1", "format": "functional"}, "Rattus norvegicus [6]": {"organism": "Rattus norvegicus", "assay": "Induction of behavioral syndrome(FBP: flat body posture) by the compound in reserpine pretreated rats at a dose of 4.", "format": "functional", "method_in_brief": "as §1"}, "Rattus norvegicus [7]": {"test_system": "Rattus norvegicus", "assay": "Effect on 8-OH-DPAT-Induced LLR(lower lip retraction) in rats at a dose of 1 mg/kg", "format": "functional", "method_in_brief": "(§3)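 Male Wistar rats, groups of 6. Compound given ip in 1% Tween 80 45 min before 8-OH-DPAT 1 mg/kg sc. Lower incisor visibility scored 0/0.5/1 at 15, 30 and 45 min after agonist, summed (max 3). Mean ± SEM; Newman–Keuls test; ED50 with range.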"}, "Rattus norvegicus [8]": {"organism": "Rattus norvegicus", "assay": "Effect on 8-OH-DAPT- induced behavioral syndrome(FBP: flat body posture) by the compound in reserpine pretreated rats at a dose of 4.", "format": "functional", "method_in_brief": "(§4)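 Reserpinized male Wistar rats (reserpine 1 mg/kg sc, 18 h before), groups of 6. Compound given ip in 1% Tween 80 60 min before 8-OH-DPAT 5 mg/kg sc. FBP/FT rated 0–3 at 3, 6, 9, 12 and 15 min after agonist, summed (max 15). Mean ± SEM; Newman–Keuls test; ED50 with range.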"}, "Rattus norvegicus [9]": {"test_system": "Rattus norvegicus", "assay": "Induction of LLR(lower lip retraction) by the compound in rats at a dose of 4 mg/kg", "format": "functional", "method_in_brief": "as §2"}, "Rattus norvegicus [10]": {"organism": "Rattus norvegicus", "assay": "Effect on 8-OH-DAPT- induced behavioral syndrome(FBP: flat body posture) by the compound in reserpine pretreated rats at a dose of 2.", "format": "functional"}, "Rattus norvegicus [11]": {"organism": "Rattus norvegicus", "assay": "Effect on 8-OH-DAPT- induced behavioral syndrome(FBP: flat body posture) by the compound in reserpine pretreated rats at a dose of 8.", "format": "functional", "method_in_brief": "as §4"}, "Rattus norvegicus [12]": {"test_system": "Rattus norvegicus", "assay": "Effect on 8-OH-DPAT-Induced LLR(lower lip retraction) in rats at a dose of 4 mg/kg", "format": "functional", "method_in_brief": "as §3"}, "Rattus norvegicus [13]": {"organism": "Rattus norvegicus", "assay": "Effect on 8-OH-DAPT- induced behavioral syndrome(FT: forepaw treading) by the compound in reserpine pretreated rats at a dose of 8.", "format": "functional", "method_in_brief": "as §4"}, "Rattus norvegicus [14]": {"organism": "Rattus norvegicus", "assay": "Induction of behavioral syndrome(FT: forepaw treading) by the compound in reserpine pretreated rats at a dose of 4.", "format": "functional", "method_in_brief": "as §1"}, "Rattus norvegicus [15]": {"test_system": "Rattus norvegicus", "assay": "Effect on 8-OH-DPAT-Induced LLR(lower lip retraction) in rats at a dose of 2 mg/kg", "format": "functional", "method_in_brief": "as §3"}, "Rattus norvegicus [16]": {"organism": "Rattus norvegicus", "assay": "Dose Inducing behavioral syndrome(FT: forepaw treading) by the compound in reserpine pretreated rats.", "format": "functional", "method_in_brief": "(§5)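 Male Wistar rats (260–300 g), groups of 6, given reserpine 1 mg/kg sc 18 h before test. Compounds given ip as 1% Tween 80 suspension. FBP and FT rated 0–3 in 45-s sessions every 3 min, starting 3 min after dosing. Score summed over 5 periods (max 15 per symptom). Mean ± SEM; Newman–Keuls test.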"}, "Rattus norvegicus [17]": {"organism": "Rattus norvegicus", "assay": "Induction of behavioral syndrome(FBP: flat body posture) by the compound in reserpine pretreated rats at a dose of 2.", "format": "functional", "method_in_brief": "as §5"}, "Rattus norvegicus [18]": {"organism": "Rattus norvegicus", "assay": "Effect on 8-OH-DAPT- induced behavioral syndrome(FBP: flat body posture) by the compound in reserpine pretreated rats at a dose of.1", "format": "functional"}, "Rattus norvegicus [19]": {"test_system": "Rattus norvegicus", "assay": "Induction of LLR(lower lip retraction) by the compound in rats at a dose of 1 mg/kg", "format": "functional", "method_in_brief": "as §2"}, "Rattus norvegicus [20]": {"organism": "Rattus norvegicus", "assay": "Dose inhibiting 8-OH-DPAT-induced behavioral syndrome(FBP: flat body posture) by the compound in reserpine pretreated rats."}, "Rattus norvegicus [21]": {"organism": "Rattus norvegicus", "assay": "Effect on 8-OH-DAPT- induced behavioral syndrome(FT: forepaw treading) by the compound in reserpine pretreated rats at a dose of 4.", "format": "functional", "method_in_brief": "as §4"}, "Rattus norvegicus [22]": {"organism": "Rattus norvegicus", "assay": "Induction of behavioral syndrome(FT: forepaw treading) by the compound in reserpine pretreated rats at a dose of 2.", "format": "functional"}, "Rattus norvegicus [23]": {"organism": "Rattus norvegicus", "assay": "Induction of behavioral syndrome(FBP: flat body posture) by the compound in reserpine pretreated rats at a dose of.1", "format": "functional"}, "Rattus norvegicus [24]": {"organism": "Rattus norvegicus", "assay": "Induction of behavioral syndrome(FBP: flat body posture) by the compound in reserpine pretreated rats at a dose of 8.", "format": "functional", "method_in_brief": "as §1"}, "Rattus norvegicus [25]": {"organism": "Rattus norvegicus", "assay": "Effective dose of the required to inhibit symptoms produced by 8-OH-DPAT", "format": "functional", "method_in_brief": "as §4"}}}
{"smiles": "COc1ccccc1N1CCN(CCCCN2C(=O)c3ccccc3C2=O)CC1", "note": "[NAN-190]", "values": [{"measurement": "FT mean score", "setting": "Rattus norvegicus [1]", "value": 0.1}, {"measurement": "FT mean score", "setting": "Rattus norvegicus [2]", "value": 5.7}, {"measurement": "FT mean score", "setting": "Rattus norvegicus [3]", "value": 10.8}, {"measurement": "LLR score", "setting": "Rattus norvegicus [4]", "value": 0.1}, {"measurement": "FT mean score", "setting": "Rattus norvegicus [5]", "value": 0.1}, {"measurement": "FBP mean score", "setting": "Rattus norvegicus [6]", "value": 0.1}, {"measurement": "LLR score", "setting": "Rattus norvegicus [7]", "value": 1.7}, {"measurement": "FBP mean score", "setting": "Rattus norvegicus [8]", "value": 2.3}, {"measurement": "LLR score", "setting": "Rattus norvegicus [9]", "value": 0.1}, {"measurement": "FBP mean score", "setting": "Rattus norvegicus [10]", "value": 6}, {"measurement": "FBP mean score", "setting": "Rattus norvegicus [11]", "value": 2.3}, {"measurement": "LLR score", "setting": "Rattus norvegicus [12]", "value": 0.6}, {"measurement": "FT mean score", "setting": "Rattus norvegicus [13]", "value": 1.8}, {"measurement": "FT mean score", "setting": "Rattus norvegicus [14]", "value": 0.2}, {"measurement": "LLR score", "setting": "Rattus norvegicus [15]", "value": 1.4}, {"measurement": "ED50", "setting": "Rattus norvegicus [16]", "value": 2.5, "unit": "mg/kg"}, {"measurement": "FBP mean score", "setting": "Rattus norvegicus [17]", "value": 0.2}, {"measurement": "FBP mean score", "setting": "Rattus norvegicus [18]", "value": 12.4}, {"measurement": "LLR score", "setting": "Rattus norvegicus [19]", "value": 0.1}, {"measurement": "ED50", "setting": "Rattus norvegicus [20]", "value": 2, "unit": "mg/kg"}, {"measurement": "FT mean score", "setting": "Rattus norvegicus [21]", "value": 6.2}, {"measurement": "FT mean score", "setting": "Rattus norvegicus [22]", "value": 0.2}, {"measurement": "FBP mean score", "setting": "Rattus norvegicus [23]", "value": 0.1}, {"measurement": "FBP mean score", "setting": "Rattus norvegicus [24]", "value": 0.2}, {"measurement": "ED50", "setting": "Rattus norvegicus [25]", "value": 1.7, "unit": "mg/kg"}]}
